{"source": "paper PMC8165011", "about": "(European journal of medicinal chemistry, 2021)", "key": {"[1]": {"system": "S. aureus ATCC 700699", "assay": "Time kill assay", "assay_type": "cell-based", "details": "4xMIC", "in_short": "(§1)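 Log-phase culture diluted to ~5 × 10^6 CFU/ml in warm CAMHB and exposed to test compound at 4xMIC at 35 °C. Samples taken every 2 h, diluted 10-fold down to 10^-5, and viable counts done by 6×6 drop plating after 18–24 h at 35 °C. Each assay run in triplicate.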"}, "[2]": {"system": "S. aureus and E. faecalis biofilms", "assay": "Biofilm inhibition and destruction at 4x and 8xMIC", "assay_type": "cell-based", "details": "4x and 8xMIC (data not shown)"}, "[3]": {"system": "E. faecalis ATCC 29212", "assay": "Multistep", "assay_type": "cell-based", "details": "for increase in resistance (in words): through the 14th passage"}, "[4]": {"system": "S. aureus ATCC 25923 (MSSA)", "assay": "Multistep", "assay_type": "cell-based", "details": "sub-lethal exposure, 21 passages"}, "[5]": {"system": "S. aureus ATCC 700699 (MRSA) stationary phase persister cells", "assay": "Persister cell killing assay", "assay_type": "cell-based", "details": "for log reduction of persister cells: within 4 h"}, "[6]": {"system": "S. aureus UAMS-1 catheter-associated biofilm", "assay": "In vitro model of catheter-associated biofilm", "assay_type": "cell-based", "details": "after 2 days of exposure, 20xMIC (40 μg/ml), per catheter"}, "[7]": {"system": "tested Gram-positive strains", "assay": "MIC assay, summary over the tested Gram-positive strains", "assay_type": "cell-based", "details": "tested Gram-positive strains", "in_short": "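CLSI standard broth microdilution. Test compound started at 50 µg/ml and serially diluted 2-fold. Run in triplicate.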"}, "[8]": {"system": "human embryonic kidney (HEK293) cells", "assay": "Cytotoxicity against HEK293 cell line", "assay_type": "cell-based", "details": "HEK293 IC50 / MIC for S. aureus ATCC 25923 and ATCC 700699; as high as", "in_short": "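HEK293 cells kept in EMEM with 10% FBS at 37 °C, 5% CO2. Seeded at 4000 cells/well and treated 24 h with a concentration range of test compound in DMSO. Resazurin (0.15 mg/ml solution as added) incubated 4 h more; fluorescence read at ex 560/em 590 nm. IC50 obtained by curve fitting; selectivity factor computed as IC50/MIC.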"}, "[9]": {"system": "S. aureus ATCC 25923 preformed biofilm", "assay": "Biofilm destruction assay", "assay_type": "cell-based", "details": "2xMIC"}, "[10]": {"system": "DNA synthesis in S. aureus ATCC 29213", "assay": "Macromolecular synthesis inhibition: DNA synthesis", "assay_type": "cell-based", "details": "0.25xMIC"}, "[11]": {"system": "S. aureus ATCC 33591", "assay": "Time kill assay", "assay_type": "cell-based", "details": "4xMIC", "in_short": "as §1"}, "[12]": {"system": "lipid synthesis in S. aureus ATCC 29213", "assay": "Macromolecular synthesis inhibition: lipid synthesis", "assay_type": "cell-based", "details": "MIC"}, "[13]": {"system": "S. aureus ATCC 25923 biofilm", "assay": "Biofilm inhibition assay", "assay_type": "cell-based", "details": "2xMIC", "in_short": "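After 24 h at 35 °C: PBS washes, drying at 60 °C for 15 min, 0.1% (w/v) crystal violet for 15 min, solubilisation in 33% acetic acid, OD 620 nm. Controls: broth only, and bacteria with DMSO.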"}, "[14]": {"system": "S. aureus clinical isolates (MSSA, MRSA)", "assay": "MIC against clinical isolates of S. aureus", "assay_type": "cell-based", "details": "Staphylococcus aureus"}, "[15]": {"system": "methicillin-sensitive clinical isolate of S. aureus UAMS-1", "details": "breakpoint MIC used for comparison; ref not given; cited from earlier work"}, "[16]": {"system": "E. faecalis ATCC 29212 preformed biofilm", "assay": "Biofilm destruction assay", "assay_type": "cell-based", "details": "2xMIC"}, "[17]": {"system": "E. faecalis clinical isolates (VRE)", "assay": "MIC against clinical isolates of E. faecalis", "assay_type": "cell-based"}, "[18]": {"system": "S. aureus ATCC 700699 (MRSA)", "assay": "Multistep", "assay_type": "cell-based", "details": "sub-lethal exposure, 21 passages"}, "[19]": {"system": "E. faecium clinical isolates (VRE)", "assay": "MIC against clinical isolates of E. faecium", "assay_type": "cell-based"}}, "data": [{"smiles": "O=C(O)c1ccc(-n2cc(CNc3cc(F)cc(C(F)(F)F)c3)c(-c3ccc(C(F)(F)F)cc3)n2)cc1", "note": "[Compound 59, 4-[4-[[3-fluoro-5-(trifluoromethyl)anilino]methyl]-3-[4-(trifluoromethyl)phenyl]pyrazol-1-yl]benzoic acid]", "values": [{"measurement": "time to eliminate more than 3 log values", "setting": "[1]", "result": "≤ 4", "unit": "h"}, {"measurement": "log values of bacteria eliminated", "setting": "[1]; within 4 h of treatment", "result": "more than 3 log"}, {"measurement": "biofilm inhibition and destruction", "setting": "[2]", "result": "> 95", "unit": "%"}, {"measurement": "increase in resistance (in words)", "setting": "[3]", "result": "no increase in resistance"}, {"measurement": "passage at which MIC doubled", "setting": "[4]", "result": 8, "unit": "passage"}, {"measurement": "log reduction of persister cells", "setting": "[5]; 2xMIC", "result": "~ 1 log"}, {"measurement": "log reduction of persister cells", "setting": "[5]; 8xMIC", "result": "~ 3 log"}, {"measurement": "average CFU counts", "setting": "[6]", "result": "4.74 × 10^5 CFU"}, {"measurement": "antimicrobial activity (in words)", "setting": "[7]", "result": "most potent compound"}, {"measurement": "Selectivity factor (IC50/MIC values)", "setting": "[8]", "result": "≤ 13"}, {"measurement": "preformed biofilm eliminated", "setting": "[9]", "result": "around 70%"}, {"measurement": "inhibition of DNA synthesis", "setting": "[10]", "result": "approximately 44%"}, {"measurement": "time to eliminate more than 3 log values", "setting": "[11]", "result": "≤ 4", "unit": "h"}, {"measurement": "log values of bacteria eliminated", "setting": "[11]; within 4 h of treatment", "result": "more than 3 log"}, {"measurement": "inhibition of lipid synthesis", "setting": "[12]", "result": 56.2, "unit": "%"}]}, {"smiles": "O=C(O)c1ccc(-n2cc(CNc3cc(Cl)c(F)c(Cl)c3)c(-c3ccc(C(F)(F)F)cc3)n2)cc1", "note": "[Compound 74, 4-[4-[(3,5-dichloro-4-fluoro-anilino)methyl]-3-[4-(trifluoromethyl)phenyl]pyrazol-1-yl]benzoic acid]", "values": [{"measurement": "time to eliminate more than 3 log values", "setting": "[1]", "result": "≤ 6", "unit": "h"}, {"measurement": "increase in resistance (in words)", "setting": "[3]", "result": "no increase in resistance"}, {"measurement": "biofilm formation inhibited", "setting": "[13]", "result": "greater than 85%"}, {"measurement": "log reduction of persister cells", "setting": "[5]; 2xMIC", "result": "~ 1 log"}, {"measurement": "log reduction of persister cells", "setting": "[5]; 4xMIC", "result": "~ 1 log"}, {"measurement": "log reduction of persister cells", "setting": "[5]; 8xMIC", "result": "~ 1 log"}, {"measurement": "Selectivity factor (IC50/MIC values)", "setting": "[8]", "result": "≤ 33"}, {"measurement": "time to eliminate more than 3 log values", "setting": "[11]", "result": "≤ 4", "unit": "h"}]}, {"smiles": "CN[C@H](CC(C)C)C(=O)N[C@H]1C(=O)N[C@@H](CC(N)=O)C(=O)N[C@H]2C(=O)N[C@H]3C(=O)N[C@H](C(=O)N[C@H](C(=O)O)c4cc(O)cc(O)c4-c4cc3ccc4O)[C@H](O)c3ccc(c(Cl)c3)Oc3cc2cc(c3O[C@@H]2O[C@H](CO)[C@@H](O)[C@H](O)[C@H]2O[C@H]2C[C@](C)(N)[C@H](O)[C@H](C)O2)Oc2ccc(cc2Cl)[C@H]1O", "note": "[vancomycin, Vancomycin]", "values": [{"measurement": "time to decrease bacterial concentration below detectable limits", "setting": "[1]", "result": 8, "unit": "h"}, {"measurement": "biofilm inhibition and destruction", "setting": "[2]", "result": "> 95", "unit": "%"}, {"measurement": "MIC", "setting": "[14]; ATCC29213|MRSA|MSSA, S. aureus ATCC 29213, MSSA", "result": 1, "unit": "µg/mL"}, {"measurement": "MIC", "setting": "[14]; MRSA|MSSA, S. aureus 1088060, MSSA", "result": 0.5, "unit": "µg/mL"}, {"measurement": "MIC", "setting": "[14]; MRSA|MSSA, S. aureus 1088064, MRSA", "result": 0.5, "unit": "µg/mL"}, {"measurement": "MIC", "setting": "[14]; MRSA|MSSA, S. aureus 1088105, MSSA", "result": 1, "unit": "µg/mL"}, {"measurement": "MIC", "setting": "[14]; MRSA|MSSA, S. aureus 1088610, MRSA", "result": 0.5, "unit": "µg/mL"}, {"measurement": "MIC", "setting": "[14]; MRSA|MSSA, S. aureus 1088626, MSSA", "result": 0.5, "unit": "µg/mL"}, {"measurement": "MIC", "setting": "[14]; MRSA|MSSA, S. aureus 1088888, MRSA", "result": 1, "unit": "µg/mL"}, {"measurement": "MIC", "setting": "[14]; MRSA|MSSA, S. aureus 1089106, MRSA", "result": 1, "unit": "µg/mL"}, {"measurement": "passage after which resistance increased", "setting": "[3]; 14 passages", "result": 7, "unit": "passage"}, {"measurement": "breakpoint MIC", "setting": "[15]", "result": "≥ 2", "unit": "µg/mL"}, {"measurement": "preformed biofilm destroyed", "setting": "[16]", "result": "around 70%"}, {"measurement": "MIC", "setting": "[17]; E. faecalis 1091563, VRE", "result": ">32", "unit": "µg/mL"}, {"measurement": "MIC", "setting": "[17]; E. faecalis 1091720, VRE", "result": ">32", "unit": "µg/mL"}, {"measurement": "MIC", "setting": "[17]; E. faecalis 1094112, VRE", "result": ">32", "unit": "µg/mL"}, {"measurement": "MIC", "setting": "[17]; E. faecalis 1100440, VRE", "result": ">32", "unit": "µg/mL"}, {"measurement": "MIC", "setting": "[17]; Enterococcus faecalis, VRE", "result": "> 32", "unit": "µg/mL"}, {"measurement": "passage at which MIC doubled", "setting": "[18]", "result": 7, "unit": "passage"}, {"measurement": "MIC", "setting": "[19]; E. faecium 1088168, VRE", "result": ">32", "unit": "µg/mL"}, {"measurement": "MIC", "setting": "[19]; E. faecium 1088925, VRE", "result": ">32", "unit": "µg/mL"}, {"measurement": "MIC", "setting": "[19]; E. faecium 1089544, VRE", "result": ">32", "unit": "µg/mL"}, {"measurement": "MIC", "setting": "[19]; E. faecium 1091282, VRE", "result": ">32", "unit": "µg/mL"}, {"measurement": "MIC", "setting": "[19]; Enterococcus faecium, VRE", "result": "> 32", "unit": "µg/mL"}, {"measurement": "effect on viability of MRSA persisters (in words)", "setting": "[5]; 64xMIC", "result": "did not affect the viability"}, {"measurement": "average CFU counts", "setting": "[6]", "result": "1.16 × 10^7 CFU"}, {"measurement": "time to decrease bacterial concentration below detectable limits", "setting": "[11]", "result": 8, "unit": "h"}]}]}
